Compound activity (PubChem BioAssay)
TRPC6 activator = mouse TRPC6 channel activators, primary screen, cell-based, HEK293, membrane potential dye | HEK293-TRPC6 membrane potential dye fluorescence; hits give high values | B-score at 10 µM | 0.13% of 310,000 active | AID 2550, 2010;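 active means B-score of the integrated fluorescence ratio above library mean plus 3 SD, and starting fluorescence ratio within library mean plus 5 SD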;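 further: higher score means more depolarization so channel activation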
TRPC4 inh = inhibitors of mouse TRPC4 channel, primary screen, Fluo4 calcium, HEK293 TRPC4beta/mu-opioid cells; Short transient receptor potential channel 4 (Mus musculus), Q9QUQ5; DAMGO-evoked Fluo4 calcium flux; hits give low values; B-score at 10 µM; 0.39% of 300,000 active;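 active means B-score over 3 SD under the library average, no early fluorescence shift, positive overall ratio signal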
Target sequence (Q9QUQ5 whole entry, looked up): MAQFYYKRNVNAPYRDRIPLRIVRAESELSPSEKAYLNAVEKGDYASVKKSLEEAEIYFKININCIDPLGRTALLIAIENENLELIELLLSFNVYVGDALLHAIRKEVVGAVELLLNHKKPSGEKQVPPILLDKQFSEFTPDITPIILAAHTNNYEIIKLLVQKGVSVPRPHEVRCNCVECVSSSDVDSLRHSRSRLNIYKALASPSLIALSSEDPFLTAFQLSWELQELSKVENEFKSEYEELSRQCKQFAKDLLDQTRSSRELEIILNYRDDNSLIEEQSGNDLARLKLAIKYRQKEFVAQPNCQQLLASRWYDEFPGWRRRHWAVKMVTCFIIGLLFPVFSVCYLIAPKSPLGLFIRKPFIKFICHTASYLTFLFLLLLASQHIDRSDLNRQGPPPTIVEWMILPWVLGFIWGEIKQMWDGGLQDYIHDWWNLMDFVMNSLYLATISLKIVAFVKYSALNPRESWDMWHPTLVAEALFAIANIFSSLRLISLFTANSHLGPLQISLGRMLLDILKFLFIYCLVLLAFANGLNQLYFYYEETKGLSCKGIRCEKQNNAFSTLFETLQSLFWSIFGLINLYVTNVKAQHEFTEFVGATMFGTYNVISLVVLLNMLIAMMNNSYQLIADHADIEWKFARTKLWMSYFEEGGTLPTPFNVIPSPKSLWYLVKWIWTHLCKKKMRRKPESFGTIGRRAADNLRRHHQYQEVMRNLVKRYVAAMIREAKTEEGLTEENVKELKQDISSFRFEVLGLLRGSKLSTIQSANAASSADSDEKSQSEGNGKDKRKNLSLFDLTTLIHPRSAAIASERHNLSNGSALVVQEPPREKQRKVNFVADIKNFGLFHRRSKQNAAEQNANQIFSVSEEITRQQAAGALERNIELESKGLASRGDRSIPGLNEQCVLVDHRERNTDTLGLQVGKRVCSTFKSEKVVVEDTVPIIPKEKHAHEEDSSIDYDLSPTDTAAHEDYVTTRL
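test system = HEK293 cells with stable TRPC4beta plus mu-opioid receptor expression | detection = Fluo4 Ca2+ flux fluorescence | read-out = integrated fluorescence ratio relative to baseline, converted to per-well B score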
TRPC4 act = activators of mouse TRPC4 channel, primary screen, Fluo4 calcium, HEK293 TRPC4beta/mu-opioid cells; Short transient receptor potential channel 4 (Mus musculus), Q9QUQ5; AID 2237, 2010; Fluo4 calcium fluorescence; hits give high values; 0.49% of 310,000 active; B-score at 10 µM;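 active means B-score above 5 SD of library B-scores, and initial fluorescence ratio not above library mean plus 5 SD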;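 further: positive B-score marks a calcium rise read as TRPC4 activation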
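Material: HEK293 stable line with TRPC4beta plus mu-opioid receptor; technique: Fluo4 calcium-sensitive dye fluorescence, kinetic, 1 Hz baseline; timing: Fluo4 dye loading 45 min at room temperature, 110 s recording; controls: assay buffer as low control, maximal DAMGO as high control; read-out: integrated baseline-normalised fluorescence ratio, converted to per-well B score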
TRPC6 inhibitor = mouse TRPC6 channel inhibitors, primary screen, cell-based, HEK293, membrane potential dye; Short transient receptor potential channel 6 (Mus musculus), Q61143; B-score at 10 µM; 1.1% of 310,000 active; AID 2553, 2010; ACh-evoked depolarization; hits give low values;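 active means B-score under library mean minus 3 SD, initial fluorescence not abnormally high, positive integrated signal ratio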;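 further: B-score derived from integrated fluorescence ratio over the kinetic read; more negative B-score means stronger inhibition of depolarization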
Kir21 block = inhibitors of mouse Kir2.1 inward-rectifier potassium channel; Inward rectifier potassium channel 2 (Mus musculus), P35561; HEK293-Kir2.1, FluxOR thallium flux fluorescence; hits give low values; B-score at 10 µM; 0.85% of 310,000 active;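 active means fluorescence ratio B-score at or below minus 3 SD of library scores, with starting-brightness B-score within 2 SD, cut at about -4.2 in these data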;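 further: channel flux triggered by added potassium and thallium sulfate stimulus; B-score of peak minus minimum fluorescence over baseline after thallium stimulus; more negative B-score means stronger Kir2.1 block with less thallium influx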
TRPC4 PAM = positive allosteric modulators of TRPC4, primary screen, cell-based, mouse TRPC4beta, HEK293 mu-opioid, Fluo-4 calcium | 0.42% of 310,000 active | Short transient receptor potential channel 4 (Mus musculus), Q9QUQ5 | DAMGO EC20, Fluo-4 Ca2+ flux; hits give high values | B-score at 10 µM;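 active means B-score of calcium response area above 5 SD of library B-scores, with initial fluorescence ratio within 5 SD of library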;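 further: B-score of integrated fluorescence ratio over time as area under calcium response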
TRPC4 spec 2 = mouse TRPC4 off-target activity of TRPC6 inhibitors, second screen; AID 2776; 42% of 920 active; inhibition, % at 10 µM; shares compounds with TRPC6 inhibitor; HEK293 TRPC4/MOR, membrane potential dye fluorescence; channel activated by saturating DAMGO dose;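 active means compounds whose fluorescence signal differed from control wells by over 3 SD, either direction, in both duplicate plates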
TRPC4 spec = mouse TRPC4 modulation by TRPC6 hits, confirmation, selectivity assay for TRPC6 inhibitor project, cell-based, HEK293 TRPC4/mu-opioid, membrane potential dye; shares compounds with TRPC6 inhibitor; membrane potential fluorescence; activity change, negative = inhibition, % at 10 µM; 61% of 920 active; AID 2777, 2010;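 active means rise or fall in signal beyond 3 SD of buffer-only wells in both replicate plates, either sign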;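 further: integrated kinetic ratio of fluorescence range over baseline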
HEK293 MPD ctr 2-1 = nonspecific membrane potential effects, parental HEK293, confirmation, counter-screen for TRPC6 inhibitor project, cell-based, second counter screen | 31% of 920 active | shares compounds with TRPC6 inhibitor | signal change vs control, % at 10 µM | parental HEK293 membrane potential dye fluorescence; maximal acetylcholine challenge after compound addition | AID 2779, 2010;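 active means membrane potential signal moving either way by over 3 SD of the maximum-effect control, in both duplicate plates, meaning non-specific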
HEK293 MPD ctr-1 = membrane potential modulation in parental HEK293, confirmation, counter-screen for TRPC6 inhibitor project, cell-based; shares compounds with TRPC6 inhibitor; parental HEK293 membrane potential dye fluorescence; membrane potential signal change, % at 10 µM; 60% of 920 active;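 active means membrane potential signal shifting up or down by more than 3 SD of buffer-only wells, on both duplicate plates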
HEK293 MPD ctr-2 = parental HEK293 membrane potential modulation, confirmation, counter-screen for TRPC6 modulator project, cell-based | shares compounds with TRPC6 inhibitor | membrane potential dye fluorescence | membrane potential signal change, % at 10 µM | 51% of 2,400 active;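 active means membrane potential signal moves up or down beyond 5 SD from buffer-only wells, on both duplicate plates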
HEK293 MPD ctr 2-2 = second check of TRPC6 modulator effects in parental HEK293 cells; AID 488926; shares compounds with TRPC6 inhibitor; 14% of 2,400 active; inhibition, % at 10 µM; membrane potential dye fluorescence; after compound, maximal acetylcholine stimulation;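 active means membrane potential signal drops by more than 5 SD from the mean control signal, in both duplicate plates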;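 further: plate controls were acetylcholine ECmax control wells for no effect and buffer only wells for full effect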
TRPC4/MOR mod = TRPC4 modulation by TRPC6 hit compounds, confirmation, selectivity assay for TRPC6 modulator project, cell-based, HEK293 TRPC4/mu-opioid, membrane potential dye, mouse; shares compounds with TRPC6 inhibitor; membrane potential fluorescence; percent change from control (negative = decrease, positive = increase), % at 10 µM; 69% of 2,400 active; AID 488927, 2010;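 active means membrane potential signal moved up or down beyond 5 SD of buffer control wells, in both duplicate plates, actives on both sides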;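 further: plate controls were assay buffer wells for no effect and DAMGO maximal-effect wells for full effect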
TRPC4/MOR inh 2 = mouse TRPC4 off-target activity of TRPC6 modulators, second screen; shares compounds with TRPC6 inhibitor; HEK293 TRPC4/mu-opioid, membrane potential dye fluorescence; stimulated with maximal-effect DAMGO; inhibition, % at 10 µM; 55% of 2,400 active; AID 488928;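 active means drop in membrane potential signal beyond 5 SD of the control wells in both duplicate plates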;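 further: TRPC4 counter screen for TRPC6 hits run under conditions tuned for TRPC6 not TRPC4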
TRPC6 block conf = mouse TRPC6 channel inhibitors, confirmation, HEK293 cells, membrane potential dye, duplicate; shares compounds with TRPC6 inhibitor; ACh-evoked depolarization; inhibition, % at 10 µM; 43% of 3,300 active;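 active means fluorescence ratio falls more than 5 SD below the full-stimulation control mean, in both duplicate runs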;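 further: integrated fluorescence ratio of peak minus minimum over baseline after agonist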
TRPC6 act conf = mouse TRPC6 channel activators, confirmation, HEK293 cells, membrane potential dye, duplicate | shares compounds with TRPC6 inhibitor | HEK293-TRPC6 membrane potential dye fluorescence, FDSS | activation, % at 10 µM | 11% of 2,800 active | AID 488961, 2010;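 active means ratio signal rise beyond 5 SD above unstimulated control wells' mean, seen in both duplicate runs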;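 further: plate controls were buffer EC0 wells for no effect and acetylcholine ECmax response for full effect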
* hit, by the source's call; i = inactive; . = not tested or not shown. A selection: hits, their analogues and other compounds. The true share with any hit is near 2.9%.

SMILES | TRPC6 activator | TRPC4 inh | TRPC4 act | TRPC6 inhibitor | Kir21 block | TRPC4 PAM | HEK293 MPD ctr-2 | HEK293 MPD ctr 2-2 | TRPC4/MOR mod | TRPC4/MOR inh 2 | TRPC6 block conf | TRPC6 act conf | others
O=C(Nc1ccccc1)/C(=C\c1ccc(F)cc1)NC(=O)c1ccco1 | i | i | i | i | -0.84 | i | . | . | . | . | . | .
CC(=O)NC12CC3CC(C1)CC(C(=O)Nc1nc4c(C)cccc4s1)(C3)C2 | i | i | i | i | 0.13 | i | . | . | . | . | . | .
COc1cccc2oc3ccc(C#CC4(N)CCCCC4)cc3c(=O)c12 | i | i | i | -10.8* | -1.84 | i | . | . | . | . | i | i | TRPC4 spec 2=68.5%*;TRPC4 spec=i;HEK293 MPD ctr 2-1=237.0%*;HEK293 MPD ctr-1=i
CCOC(=O)c1c[nH]c2c(Cl)ccc(Cl)c2c1=O | i | i | i | -6.06* | 2.08 | i | -324.5%* | i | -39.0%* | 43.0%* | i | i
CCC(C)c1ccccc1NC(=O)C(C)N(C)Cc1cccc(OC)c1 (stereo unspecified) | i | i | i | i | -1.48 | i | . | . | . | . | . | .
CCOc1ccc(/C=C(\C#N)C(=O)c2c(C)[nH]c3ccccc23)cc1OC | i | i | i | i | 0.47 | i | . | . | . | . | . | .
CCOC(=O)c1c(CSc2ccc(C)cc2)n(C)c2cc(Br)c(O)c(CN(C)C)c12 | i | i | i | -5.94* | -1.65 | i | i | i | i | 64.5%* | 47.0%* | i
OCCNc1nc(Nc2ccccc2)nc(Nc2ccccc2)n1 | i | i | i | i | 2.19 | i | . | . | . | . | . | .
COc1ccccc1OCC(=O)NCCS(=O)(=O)N1CCN(c2ccccc2)CC1 | i | i | i | -7.5* | -0.43 | i | . | . | . | . | i | i | TRPC4 spec 2=i;TRPC4 spec=i;HEK293 MPD ctr 2-1=i;HEK293 MPD ctr-1=i
COc1ccccc1C(=O)NCC1CCN(c2ccc(S(=O)(=O)N3CCOCC3)cc2)CC1 | i | i | i | -6.87* | 0.76 | i | . | . | . | . | 55.4%* | i | TRPC4 spec 2=i;TRPC4 spec=8.9%*;HEK293 MPD ctr 2-1=10.0%*;HEK293 MPD ctr-1=5.1%*
CN(Cc1cccc(F)c1)C(=O)C(c1ccccc1)c1ccccc1 | i | i | i | i | -0.27 | i | . | . | . | . | . | .
C(#Cc1ccccc1)C[N+]1(CC#Cc2cccc3ccccc23)CCOCC1 | i | i | i | -5* | -0.54 | i | -78.5%* | i | -16.5%* | i | i | i
CCOC(=O)CC1C(=O)NCCN1C(=O)c1cccc(OC)c1 (stereo unspecified) | i | i | i | i | -0.01 | i | . | . | . | . | . | .
CCCNC(=O)c1ccc(Cn2cc(-c3ccc(OC)cc3)nc2C(C)N)cc1 (stereo unspecified) | i | i | i | i | 0.08 | i | . | . | . | . | . | .
COC(=O)C(NC(C)=O)(Nc1ccc(C)cn1)C(F)(F)F (stereo unspecified) | i | i | i | i | 1.27 | i | . | . | . | . | . | .
CCN1C(=O)/C(=C/C=C2\N(CC)c3cc(S(=O)(=O)N(C)C)ccc3N2c2ccccc2)SC1=S | 16.3* | i | i | i | -1.46 | 20* | 365.5%* | i | 87.0%* | i | i | i
CCCn1c(=N)c(C(=O)NC2CCCC2)cc2c(=O)n3cccc(C)c3nc21 | i | i | i | -6.84* | 0.75 | i | . | . | . | . | 78.1%* | i | TRPC4 spec 2=62.5%*;TRPC4 spec=-14.0%*;HEK293 MPD ctr 2-1=-32.5%*;HEK293 MPD ctr-1=-170.5%*
CSc1ccccc1OC1CCN(Cc2ccccc2)CC1 | 12.2* | i | i | i | -12.7* | i | 195.5%* | i | 40.0%* | 63.0%* | i | 77.0%*
Cc1ccccc1OCC(=O)NCCS(=O)(=O)N1CCN(c2ccc(F)cc2)CC1 | i | i | i | -10.4* | 0.4 | i | . | . | . | . | 94.7%* | . | TRPC4 spec 2=i;TRPC4 spec=i;HEK293 MPD ctr 2-1=i;HEK293 MPD ctr-1=i
CN(C)/C=C/c1oc2ccc(O)cc2c1[N+](=O)[O-] | i | i | i | i | 0 | i | . | . | . | . | . | .
